Test results published in ChEMBL document CHEMBL4346727, “Synthesis and pharmacological evaluation of novel N-Mannich bases derived from 5,5-diphenyl and 5,5-di(propan-2-yl)imidazolidine-2,4-dione core” (Bioorg Med Chem Lett, 2019).
Active and inactive are the calls of the source. Unless noted, the calls are words filed in the database; no cut-off is given here.

Experiments:
[1] = Neurotoxicity in Sprague-Dawley rat at 30 mg/kg, po measured after 30 mins by rotarod test; format: toxicity, organism-based; details: in vivo, 0.5 h
How it was run: (§1)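 Rats given one oral dose of 30 mg/kg and tested on the rotarod at 0.25, 0.5, 1, 2, 4 and 6 h.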

Mus musculus [2] = assay: Anticonvulsant activity in CD1 mouse assessed as protection against 32 mA current-induced seizure at 50 mg/kg, ip measured after 1 hr by 6 Hz psychomotor seizure test
[3] = Neurotoxicity in po dosed Sprague-Dawley rat assessed as time to peak effect by rotarod test; format: toxicity, organism-based; details: in vivo
Rattus norvegicus [4] = assay: Anticonvulsant activity in po dosed Sprague-Dawley rat assessed as protection against subcutaneous pentylenetetrazole-induced seizures; format: functional
[5] = Neurotoxicity in Sprague-Dawley rat at 30 mg/kg, po measured after 15 mins by rotarod test; format: toxicity, organism-based; details: in vivo, 0.25 h; how it was run: as §1
Mus musculus [6] = assay: Potency index, ratio of phenytoin ED50 to compound ED50 for anticonvulsant activity in ip dosed CD1 mouse by 6 Hz psychomotor seizure test; format: functional
Rattus norvegicus [7] = assay: Anticonvulsant activity in po dosed Sprague-Dawley rat assessed as time to peak effect on protection against 150 mA current-induced seizures; format: functional
How it was run: (§2)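 Median effective doses were quantified in the maximal electroshock, subcutaneous pentylenetetrazole and 6 Hz tests after intraperitoneal dosing in mice or oral dosing in rats, at the time of peak effect. ED50 values are reported with ranges in parentheses.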

[8] = Neurotoxicity in CD1 mouse at 25 mg/kg, ip measured after 15 mins by rotarod test; details: in vivo, 0.25 h
Mus musculus [9] = assay: […] in CD1 mouse model assessed as formalin-induced nociception by measuring AUC during acute phase at 11 mg/kg, ip measured for 5 mins by formalin test relative to control; format: functional
[10] = Neurotoxicity in CD1 mouse at 50 mg/kg, ip measured after 30 mins by rotarod test; details: in vivo, 0.5 h
Mus musculus [11] = assay: Anticonvulsant activity in CD1 mouse assessed as protection against 32 mA current-induced seizure at 100 mg/kg, ip measured after 4 hrs by 6 Hz psychomotor seizure test
Mus musculus [12] = assay: Anticonvulsant activity in ip dosed CD1 mouse assessed as time to peak effect on protection against 32 mA current-induced seizure by 6 Hz psychomotor seizure test; format: functional; how it was run: as §2
[13] = Neurotoxicity in CD1 mouse at 25 mg/kg, ip measured after 2 hrs by rotarod test; details: in vivo
Mus musculus [14] = assay: Anticonvulsant activity in CD1 mouse assessed as protection against 32 mA current-induced seizure at 100 mg/kg, ip measured after 1 hr by 6 Hz psychomotor seizure test
[15] = Neurotoxicity in po dosed Sprague-Dawley rat model by rotarod test; format: toxicity, organism-based; details: in vivo
How it was run: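 Rats dosed orally; neurotoxicity scored on the rotarod. Screening used a fixed 30 mg/kg, with animals checked at 0.25, 0.5, 1, 2, 4 and 6 h; the reading is the number of four rats showing neurotoxicity. In quantitative runs, a median toxic dose (TD50, mg/kg) was determined after oral dosing at the time of peak effect.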

Rattus norvegicus [16] = assay: Anticonvulsant activity in po dosed Sprague-Dawley rat assessed as protection against 150 mA current-induced seizures; format: functional; how it was run: as §2
[17] = Neurotoxicity in ip dosed CD1 mouse and measured after 0.5 hrs by rotarod test; format: toxicity, organism-based; details: in vivo
How it was run: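 Mice dosed intraperitoneally at 30, 100 and 300 mg/kg, then tested on the rotarod at 0.5 h and 4 h. The value recorded is the minimum dose at which neurotoxicity appeared. A dash means no neurotoxicity at the top dose of 300 mg/kg.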

Mus musculus [18] = assay: Anticonvulsant activity in CD1 mouse assessed as protection against 32 mA current-induced seizure at 50 mg/kg, ip measured after 15 mins by 6 Hz psychomotor seizure test
Rattus norvegicus [19] = assay: Anticonvulsant activity in po dosed Sprague-Dawley rat assessed as time to peak effect on protection against 32 mA current-induced seizure by 6 Hz psychomotor seizure test; format: functional
[20] = Neurotoxicity in Sprague-Dawley rat at 30 mg/kg, po measured after 4 hr by rotarod test; format: toxicity, organism-based; details: in vivo; how it was run: as §1
Mus musculus [21] = assay: Anti-inflammatory activity in CD1 mouse model assessed as formalin-induced nociception by measuring AUC during inflammatory phase at 11 mg/kg, ip measured for 5 mins by formalin test relative to control; format: functional
[22] = Neurotoxicity in CD1 mouse at 50 mg/kg, ip measured after 1 hr by rotarod test; details: in vivo
Mus musculus [23] = assay: Anticonvulsant activity in CD1 mouse assessed as protection against subcutaneous pentylenetetrazole-induced seizures at 300 mg/kg, ip and measured after 4 hrs; format: functional, organism-based
How it was run: (§3)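 Mice were screened after intraperitoneal doses of 30, 100 and 300 mg/kg in the maximal electroshock and subcutaneous pentylenetetrazole tests, examined at 0.5 and 4 h. The value recorded is the minimum dose showing activity. No activity up to 300 mg/kg is scored as absent.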

Mus musculus [24] = assay: Anticonvulsant activity in CD1 mouse assessed as protection against 32 mA current-induced seizure at 100 mg/kg, ip measured after 30 mins by 6 Hz psychomotor seizure test
Mus musculus [25] = assay: Anticonvulsant activity in CD1 mouse assessed as protection against 32 mA current-induced seizure at 25 mg/kg, ip measured after 1 hr by 6 Hz psychomotor seizure test
Rattus norvegicus [26] = assay: Anticonvulsant activity in po dosed Sprague-Dawley rat assessed as time to peak effect on protection against subcutaneous pentylenetetrazole-induced seizures; format: functional
Mus musculus [27] = assay: Anticonvulsant activity in CD1 mouse assessed as protection against 32 mA current-induced seizure at 25 mg/kg, ip measured after 2 hrs by 6 Hz psychomotor seizure test
Mus musculus [28] = assay: Anticonvulsant activity in CD1 mouse assessed as protection against subcutaneous pentylenetetrazole-induced seizures at 300 mg/kg, ip and measured after 0.5 hrs; format: functional, organism-based; how it was run: as §3
[29] = Neurotoxicity in CD1 mouse at 25 mg/kg, ip measured after 30 mins by rotarod test; details: in vivo, 0.5 h
[30] = Neurotoxicity in CD1 mouse at 50 mg/kg, ip measured after 4 hrs by rotarod test; details: in vivo
Rattus norvegicus [31] = assay: Anticonvulsant activity in Sprague-Dawley rat assessed as protection against 150 mA current-induced seizure at 30 mg/kg, po measured after 1 hr by maximal electroshock seizure test; format: functional, organism-based
How it was run: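 Rats received 30 mg/kg orally and were given maximal electroshock at 0.25, 0.5, 1, 2, 4 and 6 h. Read-out is the number of rats protected out of four.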

[32] = Neurotoxicity in ip dosed CD1 mouse model by rotarod test; format: toxicity, organism-based; details: in vivo
[33] = Neurotoxicity in CD1 mouse at 50 mg/kg, ip measured after 2 hrs by rotarod test; details: in vivo

In the case of CN1CCN(CN2C(=O)NC(c3ccccc3)(c3ccccc3)C2=O)CC1, the Activity [1] is reported as “Non-Toxic”, the Activity (Mus musculus [2]) is reported as “Active” and the Time [3] is reported as 2 h. For the same compound, the ED50 (Rattus norvegicus [4]) was greater than 250 mg/kg, the Activity [5] was “Non-Toxic” and the “Ratio ED50” value (Mus musculus [6]) was 5. The Time (Rattus norvegicus [7]) was 2 h, the Activity [8] was “Non-Toxic” and the Activity (Mus musculus [9]) was 67.52%. The Activity [10] was “Non-Toxic”, the Activity (Mus musculus [11]) was “Active” and the Time (Mus musculus [12]) was 1 h. The Activity [13] was “Non-Toxic”, the Activity (Mus musculus [14]) was “Active” and the TD50 [15] was greater than 500 mg/kg. For the same compound, the ED50 (Rattus norvegicus [16]) was 38.5 mg/kg, the minimal neurotoxic dose [17] was 100 mg/kg and the Activity (Mus musculus [18]) was “Active”. The Time (Rattus norvegicus [19]) was 2 h, the Activity [20] was “Non-Toxic” and the Activity (Mus musculus [21]) was 90.3%. For the same compound, the Activity [22] was “Non-Toxic”, the Activity (Mus musculus [23]) was “inactive” and the Activity (Mus musculus [24]) was “Active”. For the same compound, the Activity (Mus musculus [25]) was “Active”, the Time (Rattus norvegicus [26]) was 2 h and the Activity (Mus musculus [27]) was “inactive”. The MED (Mus musculus [28]) was “inactive”, the Activity [29] was “Non-Toxic” and the Activity [30] was “Non-Toxic”. The Activity (Rattus norvegicus [31]) was “Active”, the TD50 [32] was 75.5 mg/kg and the Activity [33] was “Non-Toxic”.
